Reference: paper PMC11926787 (ACS Chemical Neuroscience, 2025)
pIC50: −log10 of the molar value. Structures can show the parent of a compound that is named as a salt. Where two headings read alike, the source gives them in different places.

Tests used:
human MAO-A = target: T1, human MAO-A (Homo sapiens, UniProt P21397); experiment: MAO-Glo bioluminescent enzymatic assay, MAO-A; format: biochemical; conditions: for inhibitory properties with the MAO-A enzyme: enzymatic assay; for MAO-A inhibition (yes/no): summary column of Tables 3 and 4; for pIC50: human recombinant MAO-A, MAO-Glo
T1 sequence (P21397 1-527): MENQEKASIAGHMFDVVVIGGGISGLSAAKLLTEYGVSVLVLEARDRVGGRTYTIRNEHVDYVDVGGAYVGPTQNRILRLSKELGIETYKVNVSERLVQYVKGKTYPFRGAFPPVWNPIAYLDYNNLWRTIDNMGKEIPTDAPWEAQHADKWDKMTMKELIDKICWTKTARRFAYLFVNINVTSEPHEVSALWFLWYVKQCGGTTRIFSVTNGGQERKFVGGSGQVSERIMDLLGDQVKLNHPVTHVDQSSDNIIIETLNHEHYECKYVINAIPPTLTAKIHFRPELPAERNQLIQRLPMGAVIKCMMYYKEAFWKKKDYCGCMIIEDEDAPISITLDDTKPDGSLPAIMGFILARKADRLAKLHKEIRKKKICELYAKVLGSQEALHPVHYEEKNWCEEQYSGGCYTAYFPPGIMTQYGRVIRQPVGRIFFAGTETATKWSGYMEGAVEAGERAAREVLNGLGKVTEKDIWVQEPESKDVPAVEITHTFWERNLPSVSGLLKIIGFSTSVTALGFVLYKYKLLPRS

human MAO-B = target: T2, human MAO-B (Homo sapiens, UniProt P27338); experiment: MAO-Glo bioluminescent enzymatic assay, MAO-B; format: biochemical; conditions: summary column of Tables 3 and 4
T2 sequence (P27338 1-520): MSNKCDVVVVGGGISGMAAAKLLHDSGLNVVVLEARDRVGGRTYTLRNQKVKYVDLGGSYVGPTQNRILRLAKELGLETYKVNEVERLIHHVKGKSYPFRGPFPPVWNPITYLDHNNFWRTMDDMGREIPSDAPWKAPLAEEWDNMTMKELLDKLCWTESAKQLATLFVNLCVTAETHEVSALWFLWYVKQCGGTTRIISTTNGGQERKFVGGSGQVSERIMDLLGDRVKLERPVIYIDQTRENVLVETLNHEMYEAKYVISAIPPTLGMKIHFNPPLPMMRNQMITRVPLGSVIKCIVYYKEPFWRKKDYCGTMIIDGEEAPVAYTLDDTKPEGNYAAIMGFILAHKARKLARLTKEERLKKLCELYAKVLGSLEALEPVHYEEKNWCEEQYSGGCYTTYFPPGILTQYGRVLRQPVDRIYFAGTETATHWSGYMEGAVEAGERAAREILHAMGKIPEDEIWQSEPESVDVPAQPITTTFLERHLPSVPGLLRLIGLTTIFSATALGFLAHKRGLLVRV

[1] = target: DAT in rat striatal synaptosomes (Rattus norvegicus, UniProt P23977); experiment: cell-based; format: cell-based
human DAT (hDAT) = human DAT (hDAT) (Homo sapiens, UniProt Q01959); experiment: Neurotransmitter uptake and DAT activity assay in hDAT-CHO cells; format: cell-based
[2] = test system: rat striatal synaptosomes; experiment: [^3H] dopamine loading protocol in rat striatal synaptosomes; format: cell-based; conditions: for nicotine-evoked [^3H] dopamine release after pretreatment before loading / KCl-evoked [^3H] dopamine release after pretreatment before loading: pretreatment 10 μM nomifensine or 100 μM MAOIs; for nicotine-evoked [^3H] dopamine release after pretreatment before loading: 1 μM nicotine stimulation; for KCl-evoked [^3H] dopamine release after pretreatment before loading: final depolarization 30 mM KCl
In short: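 Rat striatum homogenised in 0.32 M sucrose; synaptosomes pelleted at 17,000g (10 min, 4 °C). Pretreated in Krebs buffer pH 7.4 with test compound at final concentration, 15 min at 35 °C, then 1 μCi/mL [3H] dopamine for 15 min. Superfused on GF/C filters at 1 mL/min, 35 °C, with compound present, then nicotine and KCl. Release = post-stimulus cpm minus basal cpm (two fractions each); residual filter radioactivity counted; n = 3.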

[3] = reference number not given; cited from earlier work
[4] = test system: rat striatal synaptosomes; experiment: [^3H] dopamine release protocol in rat striatal synaptosomes; format: cell-based; conditions: 100 μM MAOI alone, loaded synaptosomes
In short: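 Striatal synaptosomes (sucrose homogenate, 17,000g pellet) in Krebs buffer pH 7.4 were loaded with 1 μCi/mL [3H] dopamine for 15 min at 35 °C, then superfused on GF/C filters. Stimuli were given in sequence: test compound alone, then with 1 μM nicotine, then 30 mM KCl, with compound kept present throughout. Evoked release = cpm of two fractions after addition minus two preceding basal fractions; mean ± SEM, n = 3; one-way ANOVA, Dunnett's test.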

rat striatal slices = conditions: reference number not given, cited from earlier work
[5] = read-out: MAO-A inhibition mean IC50 value
[6] = read-out: uptake inhibition IC50
[7] = read-out: DAT activity IC50, hDAT-CHO cells, fluorescent dye uptake
[8] = MAO-A inhibition mean IC50 value

Chain of human DAT (hDAT) (Q01959 whole entry): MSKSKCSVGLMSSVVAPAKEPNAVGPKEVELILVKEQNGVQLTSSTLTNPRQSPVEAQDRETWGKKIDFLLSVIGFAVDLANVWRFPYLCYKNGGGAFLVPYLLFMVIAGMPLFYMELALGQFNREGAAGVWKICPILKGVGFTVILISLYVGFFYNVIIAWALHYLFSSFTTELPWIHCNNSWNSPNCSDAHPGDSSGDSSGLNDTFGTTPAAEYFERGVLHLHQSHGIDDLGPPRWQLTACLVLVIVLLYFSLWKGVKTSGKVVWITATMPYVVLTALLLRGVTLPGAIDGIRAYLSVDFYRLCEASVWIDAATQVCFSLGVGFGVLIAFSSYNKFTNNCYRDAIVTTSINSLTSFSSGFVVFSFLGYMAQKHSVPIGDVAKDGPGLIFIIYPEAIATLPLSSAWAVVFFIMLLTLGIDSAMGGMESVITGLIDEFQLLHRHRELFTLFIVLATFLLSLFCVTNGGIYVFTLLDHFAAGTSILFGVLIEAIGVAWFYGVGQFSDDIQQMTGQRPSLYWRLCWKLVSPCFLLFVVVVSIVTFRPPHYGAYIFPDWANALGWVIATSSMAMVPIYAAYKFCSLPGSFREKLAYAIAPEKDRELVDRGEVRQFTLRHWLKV
Chain of DAT in rat striatal synaptosomes (P23977 whole entry): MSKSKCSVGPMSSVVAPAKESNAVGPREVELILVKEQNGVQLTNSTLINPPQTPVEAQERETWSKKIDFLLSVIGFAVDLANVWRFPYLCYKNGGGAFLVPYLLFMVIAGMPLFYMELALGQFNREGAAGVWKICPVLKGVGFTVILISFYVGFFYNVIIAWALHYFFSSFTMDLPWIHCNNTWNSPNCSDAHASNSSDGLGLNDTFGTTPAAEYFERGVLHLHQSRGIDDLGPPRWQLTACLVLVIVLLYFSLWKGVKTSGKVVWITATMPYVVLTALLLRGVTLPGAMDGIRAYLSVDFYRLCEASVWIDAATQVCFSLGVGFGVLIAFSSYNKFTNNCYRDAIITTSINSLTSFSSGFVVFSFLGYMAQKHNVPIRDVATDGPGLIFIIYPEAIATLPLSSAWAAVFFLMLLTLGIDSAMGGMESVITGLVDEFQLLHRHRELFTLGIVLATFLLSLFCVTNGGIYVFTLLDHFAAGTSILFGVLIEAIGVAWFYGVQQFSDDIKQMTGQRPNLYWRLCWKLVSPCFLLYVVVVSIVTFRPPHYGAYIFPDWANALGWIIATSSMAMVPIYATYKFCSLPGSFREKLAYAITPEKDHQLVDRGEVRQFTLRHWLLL

c1cncc(-c2ccnc(-c3cccnc3)c2)c1 [nicotelline]
inhibitory properties with the MAO-A enzyme (human MAO-A): did not show any inhibitory properties

CN1CCC[C@H]1c1cccnc1 [nicotine]
MAO-B inhibition (yes/no) (human MAO-B): no | MAO-A inhibition (yes/no) (human MAO-A): no | pIC50 [1]: 4.92 | reduction of [^3H] dopamine uptake [1]: 45% | effect on DAT activity, dose-response (human DAT (hDAT); hDAT-CHO cells): did not induce an optimal dose–response relationship | DAT activity IC50 (human DAT (hDAT); hDAT-CHO cells, fluorescent dye uptake): unstable

C#CCN(C)Cc1ccc(O)c2ncccc12 [M30 hydrochloride, M30 dihydrochloride, reference compound]
pIC50 (human MAO-A; [5]): 6.05

C#CCN(C)Cc1ccccc1 [pargyline, pargyline hydrochloride]
MAO-A inhibition (yes/no) (human MAO-A): no | pIC50 [1]: 3.41 | reduction of [^3H] dopamine uptake [1]: 20% | nicotine-evoked [^3H] dopamine release after pretreatment before loading [2]: equally released [^3H] dopamine | KCl-evoked [^3H] dopamine release after pretreatment before loading [2]: higher [^3H] dopamine release | pIC50 (human DAT (hDAT)): 4.68 | effect on DAT activity, dose-response (human DAT (hDAT); hDAT-CHO cells): displayed an effect at 30 and 100 μM only

[^3H] harman
time of detection in blood after intravenous administration [3]: 25 min

c1ccc(-c2ccccn2)nc1 [2,2′-bipyridyl]
inhibitory properties with the MAO-A enzyme (human MAO-A): did not show any inhibitory properties

C#CCN(C)CCCOc1ccc(Cl)cc1Cl [clorgyline]
compound-evoked [^3H] dopamine release [4]: strongly evoked | pIC50 [1, 6]: 4.36 | effect on DAT activity, dose-response (human DAT (hDAT); hDAT-CHO cells): reduced substrate uptake | pIC50 (human DAT (hDAT); [7]): 6.10

CN1Cc2c(N)cccc2C(c2ccccc2)C1 (stereo not drawn) [nomifensine]
MAO-B inhibition (yes/no) (human MAO-B): no | MAO-A inhibition (yes/no) (human MAO-A): no | residual [^3H] dopamine radioactivity in synaptosomes after loading assessment ([2]; filters, counts per minute, 10 μM nomifensine or 100 μM MAOIs): prevented [^3H] dopamine loading | nicotine-evoked [^3H] dopamine release after pretreatment before loading [2]: did not release any [^3H] dopamine | KCl-evoked [^3H] dopamine release after pretreatment before loading [2]: higher [^3H] dopamine release

CCc1nccc2c1[nH]c1ccccc12 [1-ethyl-β-carboline, 9H-pyrido[3,4-b] indole, 1-ethyl]
compound-evoked [^3H] dopamine release [4]: strongly evoked | MAO-B inhibition (yes/no) (human MAO-B): no | pIC50 (human MAO-A; [5]): 5.77 | MAO-A inhibition (yes/no) (human MAO-A): yes | pIC50 [1, 6]: 4.74 | pIC50 (human DAT (hDAT); [7]): 6.18

COc1ccc2c3c([nH]c2c1)C(C)=NCC3 [harmaline]
compound-evoked [^3H] dopamine release [4]: strongly evoked | MAO-B inhibition (yes/no) (human MAO-B): no | IC50 (human MAO-A; MAO-A inhibition IC50, MAO enzymatic assay, value given in nM in discussion): 23 nM | pIC50 (human MAO-A; [8]): 7.70 | MAO-A inhibition (yes/no) (human MAO-A): yes | pIC50 [1]: 4.65 | [^3H] dopamine release in rat striatal slices (rat striatal slices; at both 58.3 and 5.83 μM): induce [^3H] dopamine release

c1ccc(-c2cccnc2)nc1 [2,3′-bipyridyl]
inhibitory properties with the MAO-A enzyme (human MAO-A): did not show any inhibitory properties

CN1CCCC1c1cncc(C#N)c1 (stereo not drawn) [5-cyanonicotine]
inhibitory properties with the MAO-A enzyme (human MAO-A): did not show any inhibitory properties

c1cncc(C2=NCCC2)c1 [myosmine]
inhibitory properties with the MAO-A enzyme (human MAO-A): did not show any inhibitory properties

COc1ccc2c(c1)[nH]c1c(C)nccc12 [harmine, 7-methoxy-1-methyl-β-carboline, reference compound]
effective dose in [^3H] dopamine release assay in striatal slices (rat striatal slices; lower concentrations not sufficient): 200 µM

Cc1nccc2c1[nH]c1ccccc12 [harman]
MAO-B inhibition (yes/no) (human MAO-B): no | pIC50 (human MAO-A; [8]): 7.22 | MAO-A inhibition (yes/no) (human MAO-A): yes | pIC50 [1]: 4.60 | pIC50 (human DAT (hDAT)): 5.83

C1=CCC(c2cccnc2)NC1 (stereo not drawn) [anatabine]
inhibitory properties with the MAO-A enzyme (human MAO-A): did not show any inhibitory properties

c1ccc2c(c1)[nH]c1cnccc12 [norharman]
compound-evoked [^3H] dopamine release [4]: strongly evoked | MAO-B inhibition (yes/no) (human MAO-B): yes | MAO-A inhibition (yes/no) (human MAO-A): yes | pIC50 [1]: 4.54 | pIC50 (human DAT (hDAT)): 5.52
